Screening data deposited in PubChem by several laboratories.
NPY-Y2 antag = antagonists of human neuropeptide Y receptor Y2; hit rate 0.99% among 140,000; AID 793; NPY-Y2 expressing cells, antagonist mode; inhibition, % at 2.7 µM; in the data active = inhibition above about 17%;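 note: 0% = vehicle with agonist challenge and 100% = reference antagonist with challenge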
Target sequence (P49146 whole entry, looked up): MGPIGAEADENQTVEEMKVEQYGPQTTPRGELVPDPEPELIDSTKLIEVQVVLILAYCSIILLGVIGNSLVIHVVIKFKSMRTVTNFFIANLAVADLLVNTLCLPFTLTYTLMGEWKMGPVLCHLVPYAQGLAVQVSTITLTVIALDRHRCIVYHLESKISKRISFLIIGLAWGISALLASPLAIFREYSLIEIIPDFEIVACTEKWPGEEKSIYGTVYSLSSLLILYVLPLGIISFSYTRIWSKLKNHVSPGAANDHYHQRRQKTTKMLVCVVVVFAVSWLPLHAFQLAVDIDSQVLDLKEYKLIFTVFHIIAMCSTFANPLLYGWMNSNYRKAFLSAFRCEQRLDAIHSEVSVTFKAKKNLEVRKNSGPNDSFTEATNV
NPY1 pot ag = human NPY-Y1 potentiation or agonism, primary screen; P25929; NPY-Y1 expressing cells, potentiator/agonist activation; activation, % at 3.6 µM; hit rate 0.37% among 220,000; in the data active = activation above about 33%, passing the limit was not always enough;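 note: cells stimulated with NPY at EC10 then isoproterenol at EC100; 0% = low agonist plus stimulus and 100% = saturating agonist plus stimulus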
NPY2 pot ag = human NPY-Y2 potentiation or agonism, primary screen; cells expressing NPY-Y2, potentiator/agonist read-out; activation, % at 3.6 µM; P49146; hit rate 0.45% among 220,000; in the data active = activation above about 27%;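 note: cells stimulated with NPY near EC25 plus isoproterenol at EC100; 0% = vehicle plus submaximal agonist and 100% = vehicle plus saturating agonist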
RAM inhibit = yeast RAM network inhibition | S. cerevisiae dse1pr::URA3 reporter, 5-FOA growth OD615, 2 d; analog-sensitive cbk1-as2 kinase mutant strain | inhibition, % at 50 µM | hit rate 1.8% among 190,000 | AID 868;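 active = inhibition above a set limit, 3 SD over mean compound inhibition, cut at about 8.4% in these data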;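 note: 0% = DMSO-only wells with no growth and 100% = 10 µM 1-NA-PP1 full growth; inhibition rescues growth on 5-FOA so higher OD means more RAM inhibition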
NPY-Y1 antag = blocks the human neuropeptide Y Y1 receptor. P25929. HEK293-CNG Y1 cells, membrane potential fluorescence; NPY at EC95, then isoproterenol. inhibition, % at 3.6 µM. hit rate 1% among 200,000. AID 1040;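 active = inhibition above the campaign mean inhibition of all tested compounds plus 3 SD, cut at about 20% in these data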;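 note: 0% = DMSO wells given NPY plus isoproterenol and 100% = isoproterenol alone without NPY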
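Test system: HEK293 cells co-expressing NPY Y1 receptor and cyclic-nucleotide gated channel; Also added: NPY (25 nM), isoproterenol (1 µM), Ro 20-1724 (25 µM); Compound dosing: one concentration, 3.6 µM, in 0.4% DMSO; Timing: dye 3 h, compound 60 min room temperature, stimulation 45 min; Technique: Membrane-potential fluorescent dye readout.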
WT yeast gro inh = growth inhibition of WT yeast, mitochondrial fusion screen; mitochondrial fusion phenotypic screen, WT strain; inhibition, % at 10 µM; hit rate 2.1% among 190,000; AID 1362; in the data active = inhibition above about 58%; tested in S. cerevisiae
NPY-Y1 antag ct = antagonizes human NPY-Y1, counter-screen to NPY-Y2 antagonists | shares compounds with NPY-Y2 antag | cell-based NPY-Y1 antagonism counterscreen | inhibition, % at 3.6 µM | hit rate 19% among 710 | AID 1256; in the data active = inhibition above about 20%;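 note: cells challenged with NPY then isoproterenol with cAMP sensed through a CNG channel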
NPY-Y2 ant conf = human NPY-Y2 antagonism, confirmation; shares compounds with NPY-Y2 antag; HEK293 NPY-Y2 CNG channel, membrane potential fluorescence; inhibition, % at 2.8 µM; hit rate 32% among 710;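 active = mean inhibition of triplicate wells above the hit cutoff set in the primary screen, cut at about 17% in these data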;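 note: 0% = DMSO with NPY challenge and 100% = BIIE0246 high control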
Starred values were filed as active, the others as inactive; · = no result shown; ! = not active in a repeat. In the library only some 4.9% were active in any assay of this set; here they are far more common.

SMILES	NPY-Y2 antag	NPY1 pot ag	NPY2 pot ag	RAM inhibit	NPY-Y1 antag	WT yeast gro inh	NPY-Y1 antag ct	NPY-Y2 ant conf
COCCOC(=O)c1[nH]c2c(c1C)C(=O)CC(c1ccco1)C2 (configuration not stated)	32*	3	9	2	9	5	-3	5
O=C(CSc1ccccn1)Nc1ccc2c(c1)oc1ccccc12	6	-12	-10	1	10	7	·	·
CCC(C)(C)n1nnnc1C(c1ccc(C)cc1)N(Cc1ccco1)Cc1cccs1 (configuration not stated)	22*	-22	1	7	18	30	10	10
Cc1cc(-c2nn(-c3ccccc3F)cc2CNCCc2cnccn2)c(C)s1	·	-23	-18	1	13	2	·	·
COc1cccc(NC(=S)NNC(=O)CCn2cc([N+](=O)[O-])cn2)c1	·	-3	-4	3	-4	3	·	·
O=C(Nc1ccc(Cl)cn1)c1ccccc1F	2	3	1	2	1	-6	·	·
CCN(CC)CCCN1C(=O)c2oc3ccccc3c(=O)c2C1c1cccc(OC)c1OC (configuration not stated)	19*	-7	-3	2	-2	-25	0	3
O=C(COC(=O)Cc1ccc(Cl)cc1)Nc1ccccc1-c1ccccc1	5	-24	-14	8	5	5	·	·
CCOC(=O)C(C(C)=O)C(c1ccc(OCCC(C)C)cc1)C(C(C)=O)C(=O)OCC (configuration not stated)	22*	-22	-3	3	18	9	13	7
O=c1[nH]cnc2[nH]ncc12	1	14	6	2	3	12	·	·
Cc1ccc(N(CC(=O)NCc2ccccc2Cl)S(=O)(=O)c2cccs2)cc1	22*	-7	1	2	14	7	4	8
O=C(COc1ccccc1/C=C\c1nc(O)c([N+](=O)[O-])c(=O)[nH]1)Nc1ccccc1	·	-13	6	5	1	-13	·	·
Cc1ccc(-c2nc(=S)c3c(n2Cc2ccco2)CC(C)(C)OC3)cc1	18*	-12	1	2	17	14	21*	8
O=C(CCc1nc(-c2ccccc2)c(-c2ccccc2)o1)OCc1ccc(Br)cc1	18*	-8	-16	0	5	24	12	20*
CCCCC(=O)N/N=C/c1ccc(N2CCOCC2)c([N+](=O)[O-])c1	21*	-32	-6	2	0	-5	8	17*
Cc1ccc(CSc2nc3ncccc3[nH]2)cc1	2	-19	-10	1	0	17	·	·
CCCCCSc1nnc(-c2ccccc2N)c(=O)[nH]1	19*	-11	-7	-1	7	48	15	12
CCC(C)N(C(=O)COC(=O)/C=C/c1ccc(O)c(OC)c1)C1CCS(=O)(=O)C1 (configuration not stated)	18*	9	-1	2	4	7	1	0
Cc1cc(OCC(=O)O/N=C(\N)c2ccccc2)ccc1Cl	19*	-10	-4	8	10	14	7	10
COC(=O)C1=C(C)N=C2SC(C#N)=C(N)N2C1c1ccc(OC)cc1 (configuration not stated)	3	-1	-9	0	1	-20	·	·
CC(CCc1ccccc1)NC(=O)CN(C)Cc1ccccc1F (configuration not stated)	·	3	-9	0	11	-26	·	·
Cc1ccc(NC(=O)c2cc(N(C)C)ccc2[P+](=O)O)cc1	21*	1	6	1	3	-4	5	0
N=c1c(C(=O)NCc2ccccc2)cc2c(=O)n3ccccc3nc2n1Cc1ccco1	23*	5	6	0	10	24	6	5
O=C(Cc1ccc(Br)cc1)OCC(=O)N1CCc2ccccc2C1	18*	-16	-11	0	8	7	7	8
CC1(C)CC2CC(C)(CN2C(=O)COc2cccc3ccccc23)C1 (configuration not stated)	17*	-8	14	2	6	12	5	6
SMILES	NPY-Y2 antag	NPY1 pot ag	NPY2 pot ag	RAM inhibit	NPY-Y1 antag	WT yeast gro inh	NPY-Y1 antag ct	NPY-Y2 ant conf
O=C(c1cc(-c2ccccc2)on1)N1CCCC1	1	-9	11	1	2	12	·	·
CC1(C)N([O-])c2cc([N+](=O)[O-])ccc2[N+]1=O	·	10	-1	·	·	·	·	·
COc1ccccc1C/C(N)=N/OC(=O)COc1ccccc1C	28*	-32	-19	1	2	16	6	4
C=CCOc1ccc2ccccc2c1/C=N/O	20*	-29	-7	-1	17	-5	7	7
CCN=C1S/C(=C\c2ccc(OC)c(OCC)c2)C(=O)N1CC	3	7	9	3	2	11	·	·
CC[C@H](C)[C@@H](NC(=O)O[C@@H]1C(=O)c2cc(OC)ccc2O[C@H]1c1ccc(OC)c(Br)c1)C(=O)OC	7	-45	-6	3	8	16	·	·
O=C(NC(Cc1c[nH]c2ccccc12)C(=O)O)/C(=C\c1ccc2c(c1)OCO2)NC(=O)c1ccccc1 (configuration not stated)	·	-20	-9	·	·	·	·	·
O=C(CSc1nnc(SCc2ccccc2)s1)N/N=C/c1c(Cl)cccc1Cl	26*	-20	-12	10*	2	-10	13	16
CC(C)CCNC(=O)c1cc(-c2ccco2)nc2ccccc12	33*	-149	-112	4	19	10	40*	40*
COc1ccc(OCCNc2cc(N3CCCCC3)ccc2[N+](=O)[O-])cc1	18*	-12	-7	11*	7	8	4	7
CCCn1nnc(NC(=O)C(c2ccccc2)c2ccccc2)n1	4	12	2	0	12	-22	·	·
CCN(C(=O)COC(=O)c1ccc(OCc2c(C)noc2C)cc1)c1ccccc1	0	1	3	3	-2	-9	·	·
COc1cc(/C=N/NC(N)=O)ccc1OCC(=O)Nc1ccc(C)c(C)c1	18*	-14	-16	1	-1	-23	11	34*
Cc1ccc(N(CC(=O)Nc2ccccc2C(=O)N2CCOCC2)S(C)(=O)=O)cc1	0	0	9	0	-3	1	·	·
O=C(Nc1ccc2c(c1)OCO2)c1nn(-c2ccccc2)c(=O)c2ccccc12	17*	-35	-19	4	-2	7	11	9
CCCN1C2CCCC1CC(NC(=O)Nc1cccc(C(C)=O)c1)C2 (configuration not stated)	0	4	2	0	7	-5	·	·
